In the library only some 2.9% were active in any assay of this set; here they are far more common.
E-sel inducer = induces E-selectin expression in human endothelial cells; P16581; hit rate 0.37% among 260,000; activation, % at 7.58 µM; HUVEC E-selectin immunofluorescence imaging; normalized: neutral wells 0, TNF-alpha wells 100;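 active means mean E-selectin-positive cell signal at least 10% of the positive control, reached in at least 60% of replicates, without over 20% cell loss; inconclusive means no rule given, readout overlaps actives, possibly toxicity-flagged; inactive means the rest, including those meeting only one limit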
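Read-out: % PE-positive cells | Test system: HUVEC | Doses: One compound dose added by pin transfer | Buffer or medium: EGM-2 over gelatin coat | Signal: Immunofluorescence imaging | Benchmarks: TNF-alpha, DMSO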
DENV2 CPE rescue = protects cells from dengue virus 2 cytopathic effect. DENV2-infected cells, cytopathic effect rescue, plate reader. CPE inhibition, % at 9.99 µM. hit rate 1.7% among 350,000. AID 651640; in the data active means CPE inhibition above about 20%, passing the limit was not always enough; inconclusive means no clear call, values can overlap the other calls; tested in BHK-21 cells;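 further: 0% = median of neutral control wells and 100% = median of positive control wells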
SIRT5 block = sirtuin-5 (human) deacylase inhibition; Q9NXA8; Purified SirT5, succinyl-peptide AMC, trypsin-coupled fluorescence; inhibition, % at 15 µM; hit rate 1.1% among 330,000; in the data active means inhibition above about 15%; inconclusive means no clear call, values can overlap the other calls
Target sequence (Q9NXA8 whole entry, looked up): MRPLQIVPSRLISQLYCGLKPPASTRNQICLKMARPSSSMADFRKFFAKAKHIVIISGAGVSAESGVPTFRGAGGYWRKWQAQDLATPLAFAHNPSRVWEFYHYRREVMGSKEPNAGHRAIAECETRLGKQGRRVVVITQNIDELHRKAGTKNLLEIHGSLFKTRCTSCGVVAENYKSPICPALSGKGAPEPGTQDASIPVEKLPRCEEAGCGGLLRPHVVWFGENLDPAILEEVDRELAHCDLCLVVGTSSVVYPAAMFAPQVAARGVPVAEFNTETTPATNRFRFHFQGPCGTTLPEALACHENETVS
Starred values were filed as active, the others as inactive; ? = inconclusive; . = not tested or not shown; ! = not active in a repeat.

SMILES	E-sel inducer	DENV2 CPE rescue	SIRT5 block
O=C(c1ccc2c(c1)OCO2)N1CCCCN2[C@H](C1)[C@@H](c1ccc(-c3ccccc3)cc1)[C@@H]2CO	1	13	3
O=C(Cc1ccc(Cl)cc1)Nc1ccc(NC(=O)c2ccccc2)cc1	0	.	.
C[C@H]1CN([C@@H](C)CO)C(=O)CCCn2cc(nn2)CO[C@H]1CN(C)C(=O)Nc1ccccc1	0	.	.
CC(=O)NC1=NC(=O)/C(=C/c2cc(C)n(-c3ccc(NC(C)=O)cc3)c2C)S1	1	-4	-2
CCOC(=O)C1=CCN(S(=O)(=O)c2ccc(C)cc2)C1c1ccc(CC)cc1 (stereo not drawn)	0	8	16*
Cc1ccc(S(=O)(=O)Nc2ccc3c(c2)C(=O)N([C@H](C)CO)C[C@H](C)[C@@H](CN(C)S(=O)(=O)c2cccs2)OCCCC[C@@H](C)O3)cc1	0	15	-1
C/C=C/c1ccc2c(c1)O[C@@H](CN(C)C(=O)NC1CCCC1)[C@H](C)CN([C@@H](C)CO)S2(=O)=O	0	0	-3
CCCC#Cc1ccc2c(c1)O[C@H](CN(C)C(=O)Nc1ccc(OC)cc1)[C@H](C)CN([C@@H](C)CO)S2(=O)=O	.	6	6
C[C@@H]1CN([C@@H](C)CO)C(=O)c2cccc(NC(=O)c3ccc(-c4nccs4)cc3)c2O[C@@H]1CN(C)C(=O)NC1CCCCC1	4	5	1
CC(C)(C)C(=O)/C(C#N)=C/c1cccs1	4	4	-2
COc1cccc(NC(=O)CN(C)C(=O)Cc2ccc3c(c2)CCC3)c1	.	-3	-4
Cc1cccc(C)c1NC(=O)CN(C)CCc1ccccc1	1	-5	-3
CCCNC(=O)[C@@]1(C)c2ccccc2C(=O)N(Cc2ccccc2)[C@H]1c1ccc(CO)cc1	.	4	-1
COc1ccccc1CCC(=O)N1CCC(n2nccc2NC(=O)CC(C)C)CC1	0	?	-3
O=C(CCn1cncn1)N1CCCC(N2CCN(c3ccc(F)cc3)CC2)C1 (stereo not drawn)	0	43*	-2
COC(=O)[C@@H]1[C@H](CCc2ccccc2)NC(=O)N(Cc2ccccc2)[C@@H]1C	0	68*	.
COc1ccc(-c2cc(C#N)nc(NN)n2)cc1	0	47*	0
CO[C@H]1CN(C)C(=O)c2cc(NC(=O)NC(C)C)ccc2OC[C@@H](C)N(S(C)(=O)=O)C[C@@H]1C	0	8	-1
CCOP(=O)(CC(C(C)=O)C(O)c1ccccc1)OCC (stereo not drawn)	0	3	-1
CCOCCCNC(=O)C(c1ccc(C)cc1)N(Cc1cccs1)C(=O)c1ccccn1 (stereo not drawn)	.	-10	-1
COc1ccccc1OCCC(=O)OCC(=O)Nc1ccc(S(=O)(=O)N2CCOCC2)cc1	.	4	0
C/C(CC(=O)Nc1ccc(Cl)cc1Cl)=N\NC(=O)C(=O)N1CCCC1	5	.	-8
O=C(N/C(=C/c1ccco1)C(=O)N1CCOCC1)c1ccc([N+](=O)[O-])cc1	0	-1	1
C=CCn1c(SCC(=O)NC2CCCCC2)nc2ccccc2c1=O	0	-1	1
C[C@@H]1CN([C@@H](C)CO)C(=O)c2cc(-c3cccc(F)c3)cnc2O[C@H]1CN(C)Cc1ccncc1	0	-7	3
SMILES	E-sel inducer	DENV2 CPE rescue	SIRT5 block
C[C@H]1CCCCO[C@@H](CN(C)C(=O)c2ccncc2)[C@@H](C)CN([C@@H](C)CO)C(=O)c2cc(NC(=O)NC3CCCCC3)ccc2O1	0	21*	.
C[C@@H](NC(=O)[C@H]1[C@H](CO)[C@H]2Cn3c(cccc3=O)[C@H]2N1CC1CCCCC1)c1ccccc1	-1	24*	-3
Cc1ccc(-c2ccc3c(c2)O[C@@H](CN(C)Cc2cccnc2)[C@@H](C)CN([C@H](C)CO)S3(=O)=O)cc1	0	1	5
O=S(=O)(c1ccc(Br)cc1)N1CCN(c2cc(-c3ccccc3)nc3ncnn23)CC1	.	9	3
Cc1cc(C)n2nc(C(=O)Nc3cccc(S(=O)(=O)N4CCCC4)c3)nc2n1	0	-1	-2
CC(=O)N/C(=C\c1ccccc1)C(=O)OCC(=O)NC1CCCC1	.	21*	-3
O=C(NCCCn1ccnc1)c1[nH]c(C(F)(F)F)nc1-c1ccccc1	0	-4	-4
CC1(C(=O)NCc2ccccc2)CN(S(C)(=O)=O)CC(=O)N1CCc1ccccc1F (stereo not drawn)	0	74*	6
Cc1ccc2c(COC(=O)CNS(=O)(=O)c3ccccc3)cc(=O)oc2c1	.	-7	-6
c1ccc(Nc2nnc(-c3cccnc3)s2)cc1	48*	1	-2
Cc1ccc(S(=O)(=O)N(C)C[C@@H]2OCCCC[C@H](C)Oc3ccc(NS(=O)(=O)c4ccc(F)cc4)cc3C(=O)N([C@@H](C)CO)C[C@H]2C)cc1	0	5	19*
C[C@@H](O)C#Cc1ccc([C@H]2[C@H]3CN(CC4CC4)CCCCN3[C@H]2CO)cc1	0	-2	2
O=C(Nc1nnc(SCC(=O)N2CCCC2)s1)C1CC(=O)N(c2ccccc2)C1 (stereo not drawn)	0	-12	0
COc1ccccc1CNC(=O)C1CCC(CNS(=O)(=O)c2cccc3cccnc23)CC1 (stereo not drawn)	0	-3	-4
Cc1cc(C)nc(N/C(=N/S(=O)(=O)Cc2ccccc2)Nc2ccccc2)n1	-1	-4	-5
C[C@@H]1CN([C@@H](C)CO)C(=O)c2cc(NC(=O)C3CCCCC3)ccc2O[C@@H](C)CCCCO[C@@H]1CN(C)C(=O)Nc1ccc(C(F)(F)F)cc1	0	0	0
C[C@@H]1CN([C@@H](C)CO)C(=O)c2cc(NS(=O)(=O)c3cccs3)ccc2O[C@@H]1CN(C)C(=O)Nc1ccc2c(c1)OCO2	36*	-1	2
Cc1ccc(-c2csc(NC(=O)c3ccc(Br)cc3)c2C(=O)O)cc1	0	5	-3
Cc1ccc(/C=N/NC(=O)c2n[nH]c3c2CCCC3)cc1	0	-4	-6
CCOc1ccc2ncc(S(=O)(=O)c3ccc(C)cc3)c(N3CCC4(CC3)OCCO4)c2c1	140*	5	0
COc1ccc(CNC(=O)C[C@H]2C(=O)N(c3ccccc3)C[C@@H]2Cc2ccccc2)cc1	0	.	-1
O=C1NC[C@H](CCCCN2C[C@H](Cc3ccccc3)N(Cc3ccccc3)C(=O)C2=O)N(CCC2CCCCC2)C1=O	0	4	.
COc1ccc(S(=O)(=O)N(C)C[C@@H]2OCCCC[C@H](C)Oc3ccc(NS(=O)(=O)c4ccc(C)cc4)cc3C(=O)N([C@H](C)CO)C[C@H]2C)cc1	0	-14	22*
CCCCC1NC(C(=O)O)CS1 (stereo not drawn)	.	0	-4
C[C@H]1CN([C@@H](C)CO)C(=O)CCCn2cc(nn2)CO[C@@H]1CN(C)C(=O)Nc1ccc(F)cc1	0	44*!	-1
SMILES	E-sel inducer	DENV2 CPE rescue	SIRT5 block
COC(=O)Cc1c(O)ccn(Cc2ccc(OC)c(OC)c2)c1=O	1	-3	-3
CC(C)CCN1CCN(Cc2cnc(N3CCCC3)s2)CC1CCO (stereo not drawn)	1	8	38*
O=S(=O)(c1ccc(F)cc1)N1CC[C@@H]2[C@H](CO)Nc3ccc(Br)cc3[C@@H]21	0	.	6
O=C(NCCCN=C1NS(=O)(=O)c2ccccc21)c1ccccc1Cl	.	0	-4
COc1ccc(CN(C)C[C@@H]2Oc3c(NC(=O)Nc4ccc(OC)cc4)cccc3C(=O)N([C@H](C)CO)C[C@H]2C)cc1	0	42*	-4
CCN1/C(=C/C(C)=C/c2sc3ccccc3[n+]2CC)Sc2ccccc21	155*	-4	7
